From ChEMBL document CHEMBL1151744, “New analgesics synthetically derived from the paracetamol metabolite N-(4-hydroxyphenyl)-(5Z,8Z,11Z,14Z)-icosatetra-5,8,11,14-enamide” (J Med Chem, 2008)
The source made the active and inactive calls. The calls are words filed in the database; no cut-off is given here.

What was measured:
[1] = molecular target: T1, Fatty-acid amide hydrolase 1 (Rattus norvegicus) (UniProt P97612); test: Inhibition of FAAH in rat brain membrane assessed as [14C]anandamide hydrolysis at 10 uM by scintillation counting; type: cell membranes
T1 sequence (whole entry): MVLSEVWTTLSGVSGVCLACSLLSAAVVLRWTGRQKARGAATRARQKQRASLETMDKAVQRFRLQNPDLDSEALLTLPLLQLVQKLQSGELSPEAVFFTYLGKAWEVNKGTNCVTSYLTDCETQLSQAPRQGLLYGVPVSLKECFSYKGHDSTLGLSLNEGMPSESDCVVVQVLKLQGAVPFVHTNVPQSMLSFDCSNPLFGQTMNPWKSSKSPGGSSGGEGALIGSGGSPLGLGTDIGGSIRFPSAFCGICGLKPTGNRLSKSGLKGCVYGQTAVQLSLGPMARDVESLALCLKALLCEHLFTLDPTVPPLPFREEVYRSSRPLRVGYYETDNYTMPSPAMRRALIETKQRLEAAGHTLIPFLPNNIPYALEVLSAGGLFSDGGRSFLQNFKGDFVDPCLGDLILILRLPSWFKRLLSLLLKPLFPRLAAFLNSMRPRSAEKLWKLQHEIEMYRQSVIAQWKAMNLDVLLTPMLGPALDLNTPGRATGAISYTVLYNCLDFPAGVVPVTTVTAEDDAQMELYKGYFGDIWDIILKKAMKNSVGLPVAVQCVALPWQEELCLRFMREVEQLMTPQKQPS
Procedure, shortened: (§1)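 Enzyme source was a rat brain membrane pellet resuspended in 50 mM Tris-HCl, pH 9.0, 70 µg protein per assay. It was incubated with compound (10 or 50 µM) and [14C]anandamide (10000 cpm) for 30 min at 37 °C. After CHCl3/MeOH (1:1) extraction, [14C]ethanolamine in the aqueous phase was counted by scintillation. Points were run in duplicate.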

[2] = molecular target: T2, Cannabinoid receptor 2 (Homo sapiens, UniProt P34972); test: Displacement of [3H]CP-55940 from human recombinant CB2 receptor expressed in HEK293 cells; type: cell-based
Procedure, shortened: (§2)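 Membranes were from HEK-293 cells overexpressing human CB1 or CB2, with [3H]CP-55,940 as radioligand (Kd 0.18 nM CB1, 0.31 nM CB2). Test compound (1 nM-10 µM) was incubated 90 min at 30 °C. Displaced radioligand was counted by scintillation. Ki came from IC50 via Cheng-Prusoff, with triplicate points; single-concentration screens were run in duplicate.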

[3] = molecular target: T1, Fatty-acid amide hydrolase 1 (Rattus norvegicus); test: Inhibition of FAAH in rat brain membrane assessed as [14C]anandamide hydrolysis at 50 uM by scintillation counting; type: cell membranes; procedure, shortened: as §1
[4] = molecular target: T3, Cannabinoid receptor 1 (Homo sapiens, UniProt P21554); test: Displacement of [3H]CP-55940 from human recombinant CB1 receptor expressed in HEK293 cells; type: cell-based; procedure, shortened: as §2
[5] = test system: Mus musculus; test: Antinociceptive activity against formalin-induced nociceptive behavior in C57BL/6 mouse assessed as mean licking time at 10 mg/kg, ip administered 15 mins prior to formalin challenge measured after 15 to 45 mins relative to control; type: functional; settings: route intraperitoneal
Procedure, shortened: (§3)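 C57BL/6 mice (n = 6-8 per group) were habituated 15-20 min in an observation chamber with mirrors, then given the compound ip at 6 µL/g in PBS/DMSO. Formalin (5%, 20 µL) went into the dorsal left hind paw 15 min later. Licking of the injected paw was summed over 0-10 min (phase 1) and 15-45 min (phase 2) and expressed as % of the vehicle control. Groups were compared by t test.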

[6] = molecular target: T4, Prostaglandin G/H synthase 2 (Homo sapiens) (UniProt P35354); test: Inhibition of human recombinant cyclooxygenase 2 assessed as prostaglandin F2alpha level at 1 uM by enzyme immunoassay relative to control
T4 sequence (whole entry): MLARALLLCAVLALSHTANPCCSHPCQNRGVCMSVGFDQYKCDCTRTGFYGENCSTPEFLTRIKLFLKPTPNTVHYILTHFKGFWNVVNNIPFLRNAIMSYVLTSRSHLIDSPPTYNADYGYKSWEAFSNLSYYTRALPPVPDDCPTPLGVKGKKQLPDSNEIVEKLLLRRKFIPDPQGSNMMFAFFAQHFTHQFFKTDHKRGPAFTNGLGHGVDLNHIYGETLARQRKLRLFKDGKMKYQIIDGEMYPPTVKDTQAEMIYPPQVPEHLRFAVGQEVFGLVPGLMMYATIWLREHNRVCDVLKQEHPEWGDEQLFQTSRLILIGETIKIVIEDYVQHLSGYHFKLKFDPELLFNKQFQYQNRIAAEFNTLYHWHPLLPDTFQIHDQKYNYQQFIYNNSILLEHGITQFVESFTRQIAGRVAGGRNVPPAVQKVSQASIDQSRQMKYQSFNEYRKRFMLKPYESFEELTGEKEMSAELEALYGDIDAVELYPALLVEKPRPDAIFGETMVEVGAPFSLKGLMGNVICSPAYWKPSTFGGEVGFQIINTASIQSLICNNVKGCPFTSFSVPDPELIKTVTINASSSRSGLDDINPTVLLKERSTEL
Procedure, shortened: (§4)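 Isolated ovine COX-1 or human recombinant COX-2 was incubated with compound at 1 or 10 µM for 10 min at 37 °C. Buffer was 0.1 M Tris-HCl pH 8.0 with 5 mM EDTA and 2 mM phenol. PGH2 formed was reduced to PGF2α with stannous chloride for quantification. Ketoprofen (10 µM) served as reference; values are means of four experiments.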

[7] = molecular target: T2, Cannabinoid receptor 2; test: Displacement of [3H]CP-55940 from human recombinant CB2 receptor expressed in HEK293 cells at 10 uM; type: cell-based
[8] = molecular target: T4, Prostaglandin G/H synthase 2 (Homo sapiens); test: Inhibition of human recombinant cyclooxygenase 2 assessed as prostaglandin F2alpha level at 10 uM by enzyme immunoassay relative to control; procedure, shortened: as §4
[9] = molecular target: T5, Prostaglandin G/H synthase 1 (Ovis aries) (UniProt P05979); test: Inhibition of ovine cyclooxygenase 1 assessed as prostaglandin F2alpha level at 10 uM by enzyme immunoassay relative to control; procedure, shortened: as §4
T5 sequence (whole entry): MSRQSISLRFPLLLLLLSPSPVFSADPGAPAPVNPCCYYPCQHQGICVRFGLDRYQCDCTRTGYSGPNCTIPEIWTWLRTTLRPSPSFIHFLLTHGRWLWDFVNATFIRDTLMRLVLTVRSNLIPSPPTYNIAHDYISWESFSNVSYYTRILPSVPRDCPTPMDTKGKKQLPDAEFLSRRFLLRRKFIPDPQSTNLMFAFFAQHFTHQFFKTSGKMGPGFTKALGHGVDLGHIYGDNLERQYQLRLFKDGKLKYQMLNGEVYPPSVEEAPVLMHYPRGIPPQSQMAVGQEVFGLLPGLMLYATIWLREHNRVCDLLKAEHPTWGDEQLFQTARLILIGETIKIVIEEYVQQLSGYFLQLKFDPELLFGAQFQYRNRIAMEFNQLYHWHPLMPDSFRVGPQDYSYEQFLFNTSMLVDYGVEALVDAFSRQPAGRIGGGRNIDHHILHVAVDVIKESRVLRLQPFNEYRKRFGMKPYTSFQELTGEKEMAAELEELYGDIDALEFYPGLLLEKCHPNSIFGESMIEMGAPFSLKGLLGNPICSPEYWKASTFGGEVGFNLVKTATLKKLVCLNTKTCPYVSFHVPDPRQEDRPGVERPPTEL

[10] = molecular target: T6, Prostaglandin G/H synthase 2 (Homo sapiens, UniProt P35354); test: Inhibition of cyclooxygenase 2 in human whole blood assessed as prostaglandin E2 level
T6 sequence (P35354 whole entry): T4 sequence (whole entry)

[11] = molecular target: Prostaglandin G/H synthase 1 (Homo sapiens, UniProt P23219); test: Inhibition of cyclooxygenase 1 in human whole blood assessed as thromboxane B2 level; type: tissue-based
Procedure, shortened: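 Fresh whole blood came from a healthy volunteer free of NSAIDs for 2 weeks. 1 mL aliquots received test agent in DMSO and were left to clot for 1 h at 37 °C. Serum TXB2 was measured by GC-MS/MS, in quadruplicate.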

[12] = test system: Mus musculus; test: Antinociceptive activity against formalin-induced nociceptive behavior in C57BL/6 mouse assessed as mean licking time at 5 mg/kg, ip administered 15 mins prior to formalin challenge measured after 15 to 45 mins relative to control; type: functional; settings: route intraperitoneal; procedure, shortened: as §3
[13] = molecular target: T5, Prostaglandin G/H synthase 1 (Ovis aries); test: Inhibition of ovine cyclooxygenase 1 assessed as prostaglandin F2alpha level at 1 uM by enzyme immunoassay relative to control; procedure, shortened: as §4
[14] = test system: Mus musculus; test: Antinociceptive activity against formalin-induced nociceptive behavior in C57BL/6 mouse assessed as mean licking time at 10 mg/kg, ip administered 15 mins prior to formalin challenge measured upto 10 mins relative to control; type: functional; settings: route intraperitoneal; procedure, shortened: as §3
[15] = test system: Mus musculus; test: Antinociceptive activity against formalin-induced nociceptive behavior in C57BL/6 mouse assessed as mean licking time at 5 mg/kg, ip administered 15 mins prior to formalin challenge measured upto 10 mins relative to control; type: functional; settings: route intraperitoneal; procedure, shortened: as §3
[16] = test system: Mus musculus; test: Antinociceptive activity against formalin-induced nociceptive behavior in C57BL/6 mouse assessed as mean licking time at 50 mg/kg, ip administered 15 mins prior to formalin challenge measured upto 10 mins relative to control; type: functional; settings: route intraperitoneal; procedure, shortened: as §3
[17] = molecular target: T3, Cannabinoid receptor 1; test: Displacement of [3H]CP-55940 from human recombinant CB1 receptor expressed in HEK293 cells at 10 uM; type: cell-based
[18] = species: Mus musculus; test: Toxicity in C57BL/6 mouse assessed as loss of locomotor behavior; type: organism-based; settings: in vivo
[19] = test system: Mus musculus; test: Antinociceptive activity against formalin-induced nociceptive behavior in C57BL/6 mouse assessed as mean licking time at 50 mg/kg, ip administered 15 mins prior to formalin challenge measured after 15 to 45 mins relative to control; type: functional; settings: route intraperitoneal; procedure, shortened: as §3

T2 sequence (P34972 whole entry): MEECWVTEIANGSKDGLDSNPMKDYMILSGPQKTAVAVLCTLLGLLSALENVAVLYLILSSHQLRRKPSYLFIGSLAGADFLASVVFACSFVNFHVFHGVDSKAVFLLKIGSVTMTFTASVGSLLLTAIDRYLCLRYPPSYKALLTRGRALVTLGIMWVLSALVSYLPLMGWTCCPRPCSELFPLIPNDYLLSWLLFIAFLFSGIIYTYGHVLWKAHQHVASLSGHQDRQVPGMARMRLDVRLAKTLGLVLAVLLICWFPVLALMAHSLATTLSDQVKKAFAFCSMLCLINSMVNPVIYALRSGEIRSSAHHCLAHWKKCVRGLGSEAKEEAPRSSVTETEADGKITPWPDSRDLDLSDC
T3 sequence (P21554 whole entry): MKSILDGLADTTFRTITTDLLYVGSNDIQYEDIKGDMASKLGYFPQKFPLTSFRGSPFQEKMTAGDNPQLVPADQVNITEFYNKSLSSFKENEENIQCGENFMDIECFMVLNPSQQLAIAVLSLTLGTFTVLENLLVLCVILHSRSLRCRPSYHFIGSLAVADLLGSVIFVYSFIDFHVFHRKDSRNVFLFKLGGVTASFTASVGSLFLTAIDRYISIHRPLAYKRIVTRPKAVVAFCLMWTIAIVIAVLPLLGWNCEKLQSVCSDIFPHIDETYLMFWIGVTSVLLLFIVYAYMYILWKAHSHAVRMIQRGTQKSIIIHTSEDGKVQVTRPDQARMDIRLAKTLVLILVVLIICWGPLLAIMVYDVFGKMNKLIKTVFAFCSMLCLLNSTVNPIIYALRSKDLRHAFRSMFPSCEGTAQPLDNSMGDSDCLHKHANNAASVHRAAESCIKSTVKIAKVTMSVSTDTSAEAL
Prostaglandin G/H synthase 1, sequence (P23219 whole entry): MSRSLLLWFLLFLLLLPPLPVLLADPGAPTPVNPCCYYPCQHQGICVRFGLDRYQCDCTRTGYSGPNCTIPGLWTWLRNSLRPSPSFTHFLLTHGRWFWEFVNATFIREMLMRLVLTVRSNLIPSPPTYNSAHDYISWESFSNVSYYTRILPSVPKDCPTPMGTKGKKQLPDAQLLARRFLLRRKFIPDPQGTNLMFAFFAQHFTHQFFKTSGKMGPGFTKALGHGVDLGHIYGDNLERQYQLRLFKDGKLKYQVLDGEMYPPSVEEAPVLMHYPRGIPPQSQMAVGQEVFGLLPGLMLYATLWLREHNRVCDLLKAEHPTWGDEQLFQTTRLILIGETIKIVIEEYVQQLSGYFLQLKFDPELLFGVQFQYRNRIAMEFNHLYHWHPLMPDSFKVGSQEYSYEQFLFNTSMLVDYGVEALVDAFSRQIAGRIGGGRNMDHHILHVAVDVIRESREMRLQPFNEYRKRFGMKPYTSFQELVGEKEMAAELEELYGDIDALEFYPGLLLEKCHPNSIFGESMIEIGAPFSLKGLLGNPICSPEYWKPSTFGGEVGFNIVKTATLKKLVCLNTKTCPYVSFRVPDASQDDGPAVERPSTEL

Structure (SMILES) | inhibition [1] [%] | Ki [2] [nM] | inhibition [3] [%] | Ki [4] [nM] | Activity [5] [%] | inhibition [6] [%] | Activity [7] [%] | inhibition [8] [%] | inhibition [9] [%] | IC50 [10] [µM] | Activity [11] | Activity [12] [%] | inhibition [13] [%] | Activity [14] [%] | Activity [15] [%] | Activity [16] [%] | Activity [17] [%] | Activity [18] | Activity [19] [%]
CCCCC/C=C\C/C=C\C/C=C\C/C=C\CCCC(=O)Nc1ccc2[nH]ncc2c1 | 1 | 1000 | 2 | 300 | – | – | – | – | – | – | – | – | – | – | – | – | – | – | –
CC(=O)Nc1ccc2[nH]ncc2c1 | – | – | 4 | – | 73 | 80 | 12 | 70 | 92 | 107 | inactive | 94 | 97 | 142 | 105 | 29 | 1 | Non-toxic | 38
CCCCC/C=C\C/C=C\C/C=C\C/C=C\CCCC(=O)Nc1ccc(O)c(OC)c1 | 23 | 1000 | 62 | 1400 | – | – | – | – | – | – | – | – | – | – | – | – | – | – | –
CCCCC/C=C\C/C=C\C/C=C\C/C=C\CCCC(=O)NCc1ccc(O)cc1 | 56 | 100 | 88 | 200 | – | – | – | – | – | – | – | – | – | – | – | – | – | – | –
